# Published values gathered from unrelated publications.
# Lines come from different studies, so protocols differ.
# BCHE: Cholinesterase (BCHE, Equus caballus, UniProt P81908)
# SLC6A4: Sodium-dependent serotonin transporter (SLC6A4, Homo sapiens, UniProt P31645)
SMILES,target,observed,mode,method,notes,IC50 [µM]
COC(=O)[C@H](CCC(=O)Nc1cccc2c1ccn2Cc1cccc(C(N)=O)c1)NC(=O)OCc1ccccc1,"NAD-dependent protein deacetylase sirtuin-3, mitochondrial (SIRT3, Homo sapiens, UniProt Q9NTG7)",enzyme activity,inhibitor,,,3.6
CC=C1[C@H]2C=C(C)C[C@]1(N)c1cc(C#N)c(=O)[nH]c1C2,BCHE,enzyme activity,inhibitor,Ellman,,1050
O=P(O)(O)Oc1cccc(OP(=O)(O)O)c1,"Signal transducer and activator of transcription 5A, SH2 (Homo sapiens, UniProt P42229)",ligand displacement,,FP,,50
CC=C1[C@H]2C=C(C)C[C@]1(N)c1cc(OCCC)c(=O)[nH]c1C2,BCHE,enzyme activity,inhibitor,Ellman,,87.3
NC(=O)NO,"Urease (Canavalia ensiformis, UniProt P07374)",enzyme activity,inhibitor,,,7.42
NC(=O)N1C[C@@H](CCN2CC=C(c3c[nH]c4cc(Cl)ccc34)CC2)c2ccccc21,SLC6A4,ligand displacement,,radioligand,cell membranes,0.169
CC=C1[C@H]2C=C(C)C[C@]1(N(C)C)c1ccc(=O)n(C)c1C2,BCHE,enzyme activity,inhibitor,Ellman,,259
C[C@@H](O)[C@@H]1NC(=O)[C@H](CCCCN)NC(=O)[C@@H](Cc2c[nH]c3ccccc23)NC(=O)[C@H](Cc2ccc(O)cc2)NC(=O)[C@@H](NC(=O)[C@@H](Cc2ccccc2)NC(=O)CCC(C(=O)O)N2CCN(C(CCC(=O)O)C(=O)O)CCN(C(CCC(=O)O)C(=O)O)CC2)CSSC[C@@H](C(=O)N[C@H](CO)[C@@H](C)O)NC1=O (stereo partly shown),"Somatostatin receptor type 2 (Rattus norvegicus, UniProt P30680)",ligand displacement,,radioligand,,0.125
O=C(CNC(=S)NN=Cc1ccc([N+](=O)[O-])cc1)c1ccc(Cl)cc1,BCHE,enzyme activity,inhibitor,Ellman,,425
CC=C1[C@H]2C=C(C)C[C@]1(N)c1cc(OC)c(=O)[nH]c1C2,BCHE,enzyme activity,inhibitor,Ellman,,599
C#CCNc1nc(NCCCCC2CCN(Cc3ccccc3)CC2)c(C#N)c(-c2ccccc2)c1C#N,BCHE,enzyme activity,inhibitor,Ellman,,0.61
CN1C[C@H](C(=O)N[C@]2(C)O[C@@]3(O)[C@@H]4CCCN4C(=O)[C@H](Cc4ccccc4)N3C2=O)C[C@@H]2c3cccc4[nH]cc(c34)C[C@H]21,"D(1A) dopamine receptor (DRD1, Homo sapiens, UniProt P21728)",ligand displacement,,radioligand,,4.81
Clc1ccc2c(C3=CCN(CC[C@@H]4CNc5ccccc54)CC3)c[nH]c2c1,SLC6A4,ligand displacement,,radioligand,cell membranes,0.205
